This is an account of results in PMC8904266 (Drug Design, Development and Therapy, 2022).

For data set [1], the system named is A549 lung cancer cells. Kind of data set: In vitro antitumor MTT assay, A549. As to conditions: for IC50: Homo sapiens, A549, 24 h, read-out: IC50 A549; for selectivity index to A549: WISH versus A549. It counts as cell-based, human. Put shortly:
(§1)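 ATCC cell lines grown in RPMI-1640 with 10% FBS, penicillin/streptomycin, at 37 °C and 5% CO2. Seeded at 1.0×10^4 cells/well for 48 h, then treated 24 h with a range of test compound concentrations. MTT (5 mg/mL solution) added for 4 h; formazan dissolved in DMSO and read at 570 nm. IC50 from percent viability; mean ± S.D. of three separate experiments.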

Data set [2] relates to HepG-2 hepatoma cells. In words: In vitro antitumor MTT assay, HepG-2. It counts as cell-based, human. As to conditions: for selectivity index to HepG-2: WISH versus HepG-2; for IC50: read-out: IC50 HepG-2, MTT, 24 h treatment, mean of three experiments. Put shortly:
as §1

Data set [3] in a line: In vitro antitumor MTT assay, Caco-2. It counts as cell-based, human. The note with it: human, Caco-2. Put shortly:
as §1

For data set [4], the system named is Caco-2 colon cancer cells. Kind of data set: In vitro antitumor MTT assay, Caco-2. It counts as cell-based, human. The note with it: Homo sapiens, Caco-2, 24 h, read-out: IC50 Caco-2. The essentials:
as §1

The subject of data set [5] is MDA breast cancer cells. In words: In vitro antitumor MTT assay, MDA. It counts as cell-based, human. As to conditions: for IC50: Homo sapiens, 24 h, read-out: IC50 MDA; for selectivity index to MDA: WISH versus MDA. Put shortly: as §1
The test system of data set [6] is WISH normal cell line. Kind of data set: Cytotoxic effect against normal cell line. It counts as cell-based. As to conditions: read-out: IC50 WISH.
In data set [7] the target is VEGFR-2 kinase (Homo sapiens, UniProt P35968). In words: biochemical. As to conditions: VEGFR-2, IC50, VEGFR-2 Kinase Assay Kit (BPS-Bioscience), luminescence.
For data set [8], the system named is HepG-2 cells. In words: Cell cycle analysis. It counts as cell-based, human. The note with it: HepG-2, 9.52 µM, 48 h.
Data set [9] relates to HepG-2 cells. Kind of data set: Annexin V-FITC/PI apoptosis assay. It counts as cell-based, human. Put shortly:
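HepG-2 cells seeded and incubated 24 h, then exposed to test compound at 9.52 µM. Harvested cells washed 3× in PBS, […] double-stained with Annexin V-FITC/propidium iodide for 20 min in the dark. Early/late apoptotic and necrotic fractions measured by flow cytometry. Mean ± SEM of 3 experiments; unpaired t-test versus untreated control.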

Data set [10] deals with BAX. In words: Western blot analysis, BAX. It counts as cell-based, human. The note with it: HepG-2, 9.52 µM, 48 h. Put shortly:
(§2)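 HepG-2 treated 48 h with 9.52 µM test compound or DMSO control. Lysed at pH 7.4 (Tris, EDTA, EGTA, NaCl, NP-40, Triton X-100, protease/phosphatase inhibitors), freeze-thawed at −80 °C, sonicated and centrifuged. 30 µg protein run on SDS-PAGE and blotted to PVDF. Primary antibody 1:1000 overnight at 4 °C; HRP secondary 1:2000. ECL detection; bands normalized to β-actin, control set to 1; mean ± SEM, n=3.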

Data set [11] relates to Bcl-2. In words: Western blot analysis, Bcl-2. It counts as cell-based, human. The note with it: HepG-2, 9.52 µM, 48 h. Put shortly: as §2
In data set [12] the test system is BAX/Bcl-2 ratio. Kind of data set: Western blot analysis, BAX/Bcl-2 ratio. It counts as cell-based, human. The note with it: HepG-2, 9.52 µM, 48 h. The essentials:
as §2

Data set [13] has as its system caspase-3. In words: Western blot analysis, caspase-3. It counts as cell-based, human. The note with it: HepG-2, 9.52 µM, 48 h. Put shortly: as §2
The subject of data set [14] is p53. In words: Western blot analysis, p53. It counts as cell-based, human. The note with it: 48 h. The essentials:
as §2

Where “and” joins values, the source holds several entries; their conditions need not be identical. Equal entries are not always repeated.

VEGFR-2 kinase, sequence (P35968 20-1356): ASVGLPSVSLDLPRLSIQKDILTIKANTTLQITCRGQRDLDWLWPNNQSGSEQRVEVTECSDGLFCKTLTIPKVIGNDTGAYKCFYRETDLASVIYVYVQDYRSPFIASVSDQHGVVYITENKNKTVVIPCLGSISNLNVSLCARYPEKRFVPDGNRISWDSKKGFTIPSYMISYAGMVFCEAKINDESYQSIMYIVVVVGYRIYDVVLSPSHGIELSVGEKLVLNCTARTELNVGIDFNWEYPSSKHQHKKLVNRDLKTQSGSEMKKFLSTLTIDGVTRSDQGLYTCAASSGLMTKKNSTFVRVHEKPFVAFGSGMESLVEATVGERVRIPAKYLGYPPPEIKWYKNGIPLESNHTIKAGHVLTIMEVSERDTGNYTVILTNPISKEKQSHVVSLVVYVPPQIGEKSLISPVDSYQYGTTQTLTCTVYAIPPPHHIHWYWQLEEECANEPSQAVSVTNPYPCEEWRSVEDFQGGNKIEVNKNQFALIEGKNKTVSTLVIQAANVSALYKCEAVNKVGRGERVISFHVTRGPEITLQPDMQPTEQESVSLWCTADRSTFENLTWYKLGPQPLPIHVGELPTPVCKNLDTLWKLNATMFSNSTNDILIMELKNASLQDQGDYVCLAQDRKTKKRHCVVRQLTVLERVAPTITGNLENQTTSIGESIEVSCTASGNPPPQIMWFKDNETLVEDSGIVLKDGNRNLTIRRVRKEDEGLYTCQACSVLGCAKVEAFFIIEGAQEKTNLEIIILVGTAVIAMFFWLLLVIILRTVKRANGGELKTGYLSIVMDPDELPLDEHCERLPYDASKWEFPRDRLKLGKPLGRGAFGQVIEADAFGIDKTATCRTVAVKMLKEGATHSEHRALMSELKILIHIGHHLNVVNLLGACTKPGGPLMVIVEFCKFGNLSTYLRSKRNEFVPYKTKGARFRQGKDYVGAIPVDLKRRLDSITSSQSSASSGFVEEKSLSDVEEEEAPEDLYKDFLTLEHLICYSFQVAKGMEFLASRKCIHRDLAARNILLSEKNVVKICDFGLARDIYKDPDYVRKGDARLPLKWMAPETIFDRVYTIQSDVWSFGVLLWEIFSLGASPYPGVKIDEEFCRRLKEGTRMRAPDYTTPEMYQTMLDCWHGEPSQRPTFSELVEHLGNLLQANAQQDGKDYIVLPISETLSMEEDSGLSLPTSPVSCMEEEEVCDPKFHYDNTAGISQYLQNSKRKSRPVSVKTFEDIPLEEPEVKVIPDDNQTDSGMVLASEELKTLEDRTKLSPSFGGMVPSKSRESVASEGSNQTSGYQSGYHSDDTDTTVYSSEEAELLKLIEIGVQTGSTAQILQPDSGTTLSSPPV

With `Cc1ccc(NC(=O)CN2CCN(c3nc4ccccc4nc3Cl)CC2)cc1` [Compound 10e, 2-(4-(3-chloroquinoxalin-2-yl)piperazin-1-yl)-N-(p-tolyl)acetamide], the half-inhibitory concentration (IC50) in data set [1] was found to be 11.6 µM; in data set [4], 16.3 µM; in data set [5], 14.3 µM; in data set [6] it was 106 µM; in [7], 0.241 ± 0.021 µM. Further, the “selectivity index to A549” value in data set [1] is on record as 9.18. The “selectivity index to HepG-2” value in data set [2] amounted to 13.17. Besides, the selectivity ratio at 24 h in data set [3] came out at 6.51. In data set [5], the “selectivity index to MDA” value came to 7.43.
On to `O=C(CN1CCN(c2nc3ccccc3nc2Cl)CC1)NCc1ccccc1` [Compound 11, N-benzyl-2-(4-(3-chloroquinoxalin-2-yl)piperazin-1-yl)acetamide], for which the IC50 in data set [1] is 10.6 µM; in data set [4] it was 12.5 µM; in data set [5], 11.5 µM; in [6] it was 129 µM; in [7], 0.19 µM and 0.192 µM. Moreover, the “selectivity index to A549” value in data set [1] amounted to 12.18. Also, the “selectivity index to HepG-2” value in data set [2] is recorded as 13.57. Also, in [3], the selectivity ratio at 24 h came out at 10.4. The “selectivity index to MDA” value in data set [5] was 11.22. The “cell accumulation in the G2/M phase” value in data set [8] (control 15.16%) came out at 25.22%. For the same compound, the “cell accumulation rate at S phase” value in data set [8] (control 20.14%) was 46.10%. Moreover, the “cell accumulation percentage in phase G1” value in data set [8] (control 63.18%) was 27.37%. Besides, the “increase of early apoptosis rate compared to control” value in [9] (HepG-2, 9.52 µM) is reported as “about 9 fold”. In data set [9] (HepG-2, 9.52 µM), the “increase of late apoptosis compared to control” value is reported as 3 fold. In data set [9] (HepG-2, 9.52 µM, 48 h, control 0.11, mean ± SEM), this compound showed a Necrosis of 0.17 ± 0.01. For the same compound, in data set [9] (HepG-2, 9.52 µM, 48 h, control 0.13, mean ± SEM), the “Apoptosis, Late” value was found to be 0.38 ± 0.09. The “Apoptosis, Early” value in [9] (HepG-2, 9.52 µM, 48 h, control 4.75, mean ± SEM) was 43.60% and 43.60 ± 4.16 %. The “effect on HepG-2 necrosis” value in [9] (HepG-2, 9.52 µM, in words) is listed as “weak effect”. Also, the viability at 9.52 µM in data set [9] (Homo sapiens, HepG2, 48 h, read-out: Viable cells) was determined as 56 ± 4.19%. For the same compound, the “BAX protein expression level compared to control” value in data set [10] (in words) was “double increase”. Also, the “Protein Level (Normalized to β-Actin) BAX” value in data set [10] (control set to 1, mean ± SEM) is given as 2.16 ± 0.22. Also, the “Bcl-2 expression level compared to control” value in data set [11] (in words) is listed as “decreased to half”. Moreover, the “Protein Level (Normalized to β-Actin) Bcl-2” value in data set [11] (control set to 1, mean ± SEM) stood at 0.50 ± 0.03. For the same compound, the “increase in BAX/Bcl-2 ratio compared to control” value in [12] amounted to 4 fold. Besides, the “Protein Level (Normalized to β-Actin) BAX/Bcl-2 Ratio” value in data set [12] (control set to 1, mean ± SEM) was determined as 4.25 ± 0.47. Besides, the “increase in caspase-3 level compared to untreated cells” value in [13] amounted to 2.3 fold. Besides, the “Protein Level (Normalized to β-Actin) Caspases-3” value in data set [13] (control set to 1, mean ± SEM) worked out at 2.32 ± 0.11. Moreover, the “increase in P53 expression compared to control” value in data set [14] (HepG-2, 9.52 µM (IC50 value)) is 3 fold. In [14] (HepG-2, 9.52 µM, control set to 1, mean ± SEM), the “Protein Level (Normalized to β-Actin) P53” value is 3.07 ± 0.24.
On to `O=C(CN1CCN(c2nc3ccccc3[nH]c2=O)CC1)Nc1ccccc1` [Compound 13a, 2-(4-(3-oxo-3,4-dihydroquinoxalin-2-yl)piperazin-1-yl)-N-phenylacetamide], for which the IC50 in data set [1] was determined as 11.2 µM; in data set [4], 13.2 µM; in data set [5], 17.9 µM; in data set [6], 106 µM; in [7], 0.258 ± 0.023 µM.
As to `COc1ccc(NC(=O)CN2CCN(c3nc4ccccc4[nH]c3=O)CC2)cc1` [Compound 13b, N-(4-methoxyphenyl)-2-(4-(3-oxo-3,4-dihydroquinoxalin-2-yl)piperazin-1-yl)acetamide], the IC50 was 11 µM in [1]; 8.83 µM in data set [2]; 10.5 µM in [4]; 14.7 µM in data set [5]; 109 µM in [6]; 0.471 ± 0.034 µM in data set [7]. In addition, the “selectivity index to A549” value in [1] was found to be 9.94. Moreover, in data set [2], the “selectivity index to HepG-2” value is recorded as 12.35. In data set [3], the selectivity ratio at 24 h is 10.4. Also, the “selectivity index to MDA” value in data set [5] is given as 7.40.
With `O=C(CN1CCN(c2nc3ccccc3[nH]c2=O)CC1)Nc1ccc(F)cc1` [Compound 13d, N-(4-fluorophenyl)-2-(4-(3-oxo-3,4-dihydroquinoxalin-2-yl)piperazin-1-yl)acetamide], the half-inhibitory concentration (IC50) stood at 13.4 µM in [1]; 8.35 µM in [2]; 13 µM in data set [4]; 14.4 µM in data set [5]; 60.5 µM in [6]; 0.602 ± 0.048 µM in [7].
As for `CC(=O)c1ccc(NC(=O)CN2CCN(c3nc4ccccc4[nH]c3=O)CC2)cc1` [Compound 13f, N-(4-acetylphenyl)-2-(4-(3-oxo-3,4-dihydroquinoxalin-2-yl)piperazin-1-yl)acetamide], the IC50 worked out at 11.3 µM in [1]; 8.4 µM in [2]; 9.01 µM in [4]; 16.4 µM in [5]; 54.8 µM in data set [6]; 0.465 ± 0.046 µM in data set [7].
